For three molecules, Activity, inhibition and IC50 results are on record in ChEMBL document CHEMBL4261567, “Phenylethynyl-substituted Heterocycles Inhibit Cyclin D1 and Induce the Expression of Cyclin-dependent Kinase Inhibitor p21Wif1/Cip1 in Colorectal Cancer Cells” (Medchemcomm, 2018).

Active and inactive are the calls of the source. The rule behind the calls is not given here.

For data set [1], the target named is S-adenosylmethionine synthase isoform type-2 (Homo sapiens) (UniProt P31153). Kind of data set: Binding affinity to GST-tagged MAT2A (unknown origin) expressed in Escherichia coli BL21 by Western blot based pull down assay. In a few lines:
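Recombinant MAT2A was incubated with or without the biotinylated probe, and the complex was captured on streptavidin beads. Bound protein was eluted with 2.5 mM D-(+)-biotin, run on 10% SDS-PAGE, and detected by western blot with an anti-MAT2A antibody.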

The nature of data set [2]: Cytotoxicity against human BEAS2B cells assessed as inhibition of cell proliferation at 1 uM after 4 days by Vi-Cell cell viability analyzer based method relative to control. Also noted: species or system BEAS-2B. The method in brief:
(§1)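 Cells (colon LS174T, HT-29, Caco2; lung epithelial BEAS-2B; fibroblast HEL 299) were kept in RPMI or DMEM with 5% or 10% FBS plus 1% penicillin/streptomycin. 3 × 10^4 cells per well were exposed to DMSO or compound. After 4 days, cell number and viability were counted on a Vi-Cell analyzer. Results are given as percent inhibition of proliferation at the stated concentration.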

For data set [3], the system named is LS174T. As to the kind of experiment: Antiproliferative activity against human LS174T cells assessed as inhibition of cell proliferation at 1 uM after 4 days by Vi-Cell cell viability analyzer based method relative to control. The data set is classed as functional. The note with it: 96 h. In a few lines: as §1
A short description of data set [4]: Cytotoxicity against human HEL299 cells assessed as inhibition of cell proliferation at 1 uM after 4 days by Vi-Cell cell viability analyzer based method relative to control. Also noted: species or system HEL 299. The method in brief:
as §1

Data set [5] can be described thus: Cytotoxicity against human BEAS2B cells assessed as inhibition of cell proliferation at 10 uM after 4 days by Vi-Cell cell viability analyzer based method relative to control. Also noted: species or system BEAS-2B. In a few lines:
as §1

For data set [6], the system named is Caco-2. Kind of data set: Antiproliferative activity against human Caco2 cells assessed as inhibition of cell proliferation at 1 uM after 4 days by Vi-Cell cell viability analyzer based method relative to control. It is filed as functional. The note with it: Caco-2, 96 h. The method in brief:
as §1

Data set [7] is described as follows: Cytotoxicity against human HEL299 cells assessed as inhibition of cell proliferation at 10 uM after 4 days by Vi-Cell cell viability analyzer based method relative to control. Also noted: species or system HEL 299. In a few lines: as §1
The test system of data set [8] is LS174T. As to the kind of experiment: Antiproliferative activity against human LS174T cells assessed as inhibition of cell proliferation at 10 uM after 4 days by Vi-Cell cell viability analyzer based method relative to control. The conditions noted are these: 96 h. The data set is classed as functional. The method in brief:
as §1

Data set [9] deals with HT-29. Kind of data set: cells. The note with it: Homo sapiens, HT-29, 96 h, read-out: INH.
Data set [10] relates to HT-29. As to the kind of experiment: Antiproliferative activity against human HT-29 cells assessed as inhibition of cell proliferation at 1 uM after 4 days by Vi-Cell cell viability analyzer based method relative to control. The note with it: HT-29, 96 h. The data set is classed as functional. The method in brief:
as §1

Data set [11] relates to Caco-2. Kind of data set: cells. The note with it: Homo sapiens, Caco-2, 96 h, read-out: INH.
In data set [12] the target is G1/S-specific cyclin-D1 (Homo sapiens) (UniProt P24385). As to the kind of experiment: Inhibition of cyclin D1 in human LS174T cells assessed as induction of p21 waf1/cip1 expression at 300 nM by Western blot analysis. It is filed as cell-based. The method in brief:
(§2)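 LS174T cells were treated at 300 nM. Lysates were western blotted with antibodies to cyclin D1 and p21Wif1/Cip1, using β-tubulin as the loading control.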

The subject of data set [13] is LS174T. Kind of data set: Antiproliferative activity against human LS174T cells assessed as inhibition of cell proliferation at 30 nM after 4 days by Vi-Cell cell viability analyzer based method relative to control. The data set is classed as functional. The note with it: 96 h. The method in brief:
as §1

Data set [14] concerns LS174T. Kind of data set: Antiproliferative activity against human LS174T cells assessed as inhibition of cell proliferation at 100 nM after 4 days by Vi-Cell cell viability analyzer based method relative to control. It is filed as functional. The note with it: 96 h. In a few lines:
as §1

For data set [15], the system named is LS174T. As to the kind of experiment: Antiproliferative activity against human LS174T cells assessed as inhibition of cell proliferation after 4 days by Vi-Cell cell viability analyzer based method. The data set is classed as functional. The note with it: 96 h. In a few lines:
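LS174T cells in RPMI or DMEM with 5% or 10% FBS plus 1% penicillin/streptomycin were seeded at 3 × 10^4 cells per well. They were treated with DMSO or a range of compound concentrations, and cell number and viability were counted on a Vi-Cell analyzer after 4 days. IC50 was fitted from the dose-response curve.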

Data set [16] has as its target G1/S-specific cyclin-D1 (Homo sapiens) (UniProt P24385). As to the kind of experiment: Inhibition of cyclin D1 in human LS174T cells assessed as reduction in protein level at 300 nM by Western blot analysis. It is filed as cell-based. The method in brief: as §2

Chain of G1/S-specific cyclin-D1 (Homo sapiens) (P24385 whole entry): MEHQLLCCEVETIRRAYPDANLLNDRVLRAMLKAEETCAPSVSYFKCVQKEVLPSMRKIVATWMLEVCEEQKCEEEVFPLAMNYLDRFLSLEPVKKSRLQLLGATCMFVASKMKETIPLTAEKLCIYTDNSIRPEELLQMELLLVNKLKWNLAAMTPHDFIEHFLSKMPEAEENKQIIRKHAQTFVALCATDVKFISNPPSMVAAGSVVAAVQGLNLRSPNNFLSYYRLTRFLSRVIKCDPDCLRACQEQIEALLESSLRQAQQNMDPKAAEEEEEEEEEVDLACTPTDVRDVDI
Chain of S-adenosylmethionine synthase isoform type-2 (Homo sapiens) (P31153 whole entry, looked up, canonical isoform): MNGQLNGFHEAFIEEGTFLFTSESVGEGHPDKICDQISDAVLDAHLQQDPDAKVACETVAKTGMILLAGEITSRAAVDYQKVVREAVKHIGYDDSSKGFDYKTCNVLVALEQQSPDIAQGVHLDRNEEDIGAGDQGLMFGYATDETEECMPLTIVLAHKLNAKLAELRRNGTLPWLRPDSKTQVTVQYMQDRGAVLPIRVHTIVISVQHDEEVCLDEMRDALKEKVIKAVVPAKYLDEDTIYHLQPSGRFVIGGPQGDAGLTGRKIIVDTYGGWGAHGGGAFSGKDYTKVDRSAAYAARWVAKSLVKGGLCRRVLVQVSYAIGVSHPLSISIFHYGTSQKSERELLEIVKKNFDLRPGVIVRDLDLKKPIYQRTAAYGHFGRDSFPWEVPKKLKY

As for `CN(CC(=O)NCCOCCOCCNC(=O)CCCC[C@@H]1SC[C@@H]2NC(=O)N[C@@H]21)c1ccc(C#Cc2c(F)cccc2F)c2ccccc12`, the result in data set [1] was Active.
As for `O=c1[nH]cc(F)c(=O)[nH]1` [FLUOROURACIL], the inhibition at 96 h, 1 µM in [2] stood at 4.5%; in data set [4], 12.1%. For the same molecule, the inhibition at 1 µM came to 6.5% in the data set on LS174T [3], 37.7% in the data set with Caco-2 [6] and 11.6% with HT-29 [10]. Besides, the inhibition at 96 h, 10 µM in data set [5] was determined as 57.5%; in data set [7], 64.6%. The inhibition at 10 µM amounted to 82.3% in the data set on LS174T [8], 82.9% with HT-29 [9] and 60.2% with Caco-2 [11].
Turning to `CN(C)c1ncc(C#Cc2c(F)cccc2F)c2ccccc12`, the inhibition at 96 h, 1 µM in data set [2] came out at 1.5%; in data set [4], 13.9%. Further, the inhibition entry in [12] and in data set [16] was “Active” each time. In the data set with LS174T [13], the inhibition at 0.03 µM is 86%. Further, the inhibition at 1 µM in the data set on LS174T [3] was 99.5%; in the data set with Caco-2 [6], 54.5%; in the data set on HT-29 [10], 35.9%. The inhibition at 96 h, 10 µM in data set [5] worked out at 16.2%; in data set [7], 11.7%. Also, the inhibition at 10 µM in the data set with LS174T [8] is 97.6%. For the same molecule, in the data set with LS174T [14], the inhibition at 0.1 µM came to 81.7%. Further, the IC50 in the data set on LS174T [15] was 11.8 nM.
